Shown are actives, neighbours in structure and some others; about 3.4% of the full set was active somewhere.
MC4R barr agon – activates human MC4R beta-arrestin recruitment; 0.98% of 360,000 active; AID 540308; activation, % at 8.9 µM; U2OS MC4R beta-arrestin complementation, luminescence; percent of melanotan II response, DMSO zero; P32245;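 active = activation above a per-plate cutoff, the mean activation of sample wells on that plate plus 3 SD, cut at about 8% in these data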
TMEM16A inh – blocks the mouse calcium-activated chloride channel TMEM16A. Q8BHY3. HEK293 TMEM16A/YFP iodide influx fluorescence, ionomycin. normalized B-score (activity score, 25-100; higher = stronger inhibition) at 10 µM. 1.2% of 310,000 active. AID 588511;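 active = ratio plate-corrected score three or more library SD toward inhibition, starting fluorescence score within five deviations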;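 also: score derived from kinetic fluorescence span divided by baseline fluorescence per well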
Target sequence (Q8BHY3 whole entry, looked up): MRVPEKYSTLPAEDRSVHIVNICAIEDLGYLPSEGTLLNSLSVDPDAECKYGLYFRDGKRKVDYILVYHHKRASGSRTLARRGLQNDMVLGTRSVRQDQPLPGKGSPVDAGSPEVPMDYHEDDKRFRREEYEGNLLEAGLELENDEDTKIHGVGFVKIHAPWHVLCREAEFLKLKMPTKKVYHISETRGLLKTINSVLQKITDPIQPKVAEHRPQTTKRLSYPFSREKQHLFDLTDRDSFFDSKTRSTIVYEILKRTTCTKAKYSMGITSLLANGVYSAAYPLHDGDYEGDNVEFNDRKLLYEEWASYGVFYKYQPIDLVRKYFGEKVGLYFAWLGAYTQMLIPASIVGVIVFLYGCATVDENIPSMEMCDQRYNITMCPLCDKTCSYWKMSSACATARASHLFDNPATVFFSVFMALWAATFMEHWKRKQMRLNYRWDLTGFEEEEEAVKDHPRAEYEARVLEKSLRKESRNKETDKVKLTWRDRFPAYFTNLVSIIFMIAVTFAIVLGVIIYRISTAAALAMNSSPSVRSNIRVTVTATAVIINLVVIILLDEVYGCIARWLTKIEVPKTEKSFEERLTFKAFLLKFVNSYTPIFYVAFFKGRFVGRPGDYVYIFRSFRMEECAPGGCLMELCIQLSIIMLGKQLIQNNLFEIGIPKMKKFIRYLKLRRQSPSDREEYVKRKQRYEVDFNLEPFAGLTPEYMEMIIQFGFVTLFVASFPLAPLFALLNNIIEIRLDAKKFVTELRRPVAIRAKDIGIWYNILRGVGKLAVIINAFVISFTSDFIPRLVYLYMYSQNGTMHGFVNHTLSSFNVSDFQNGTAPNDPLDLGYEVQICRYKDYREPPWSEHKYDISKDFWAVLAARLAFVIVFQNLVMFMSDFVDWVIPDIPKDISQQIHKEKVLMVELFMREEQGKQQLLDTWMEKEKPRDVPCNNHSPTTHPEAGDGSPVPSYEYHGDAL
m5-HT2A agonist – agonists of mouse serotonin 5-HT2A receptor (HTR2A). activation, % at 7.6 µM. CHO-K1 mHTR2A beta-arrestin complementation, luminescence; percent of 30 µM serotonin response. 0.66% of 360,000 active. AID 624169. P35363;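 active = activation above a run cutoff, the mean activation of all tested compounds plus 3 SD, cut at about 14% in these data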;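 also: 0% = plate median of compound wells and 100% = 30 µM serotonin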
MIN6 prolif – MIN6 beta-cell proliferation induction. AID 2380. 0.29% of 330,000 active. proliferation, % at 10 µM. MIN6 cells proliferation, ATPlite luminescence, 48 h; cells starved in 0.2% serum; 100% = growth in 10% serum;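 active = compounds whose signal lies at least 3.5 SD above the mean of all wells on their plate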;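 also: 0% = DMSO-treated cells in low-serum medium and 100% = 10% serum control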
ANO1 activ – activates or potentiates the mouse TMEM16A chloride channel; 0.3% of 340,000 active; B-score at 10 µM; HEK293 TMEM16A/YFP-H148Q/I152L, iodide quench fluorescence; stronger effect = lower value; Q8BHY3;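 active = fluorescence-ratio B-score plate-corrected deviation score at least 3 library SD below zero, with starting fluorescence score within 5 deviations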;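 also: channel opened by trigger with iodide after compound preincubation; score built on the fluorescence ratio of max minus min over baseline; more negative score means more quench and so TMEM16A activation or potentiation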
MC4R antagonist – human MC4R antagonism in cAMP assay | 0.48% of 360,000 active | P32245 | MC4R-expressing cells, MTII-stimulated cAMP, LANCE TR-FRET | inhibition, % at 6.5 µM;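 active = inhibition above its plate's cutoff, the mean of tested wells on that plate plus 3 SD, cut at about 29% in these data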;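 also: 0% = Melanotan II alone and 100% = Melanotan II plus saturating MCL0020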
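Assay system: U2OS-MC4R stable cell line; Also added: Melanotan II; Technique: Eu-cAMP/anti-cAMP TR-FRET, emission 671 nm; Times: 30-min compound, 1-h challenge, 1-h detection, room temperature.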
MC4R barr conf – human MC4R beta-arrestin agonism confirmation; U2OS MC4R beta-arrestin recruitment, luminescence; scaled DMSO 0%, Melanotan II 100%; 31% of 2,400 active; shares compounds with MC4R barr agon; AID 602192; activation, % at 8.9 µM;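 active = mean activation across replicates above the hit cutoff set in the earlier primary screen, cut at about 8% in these data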
MOR-DOR barr ag – activates mu-delta opioid heterodimer, MC4R agonist counter-screen | shares compounds with MC4R barr agon | U2OS PathHunter beta-arrestin, beta-gal luminescence; percent of deltorphin B response, DMSO zero | activation, % at 9.2 µM | 5.8% of 2,400 active;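 active = mean activation across replicates exceeds the hit threshold derived in the earlier primary screen, cut at about 18% in these data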;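 also: 100% = deltorphin B at 0.9 µM final and 0% = DMSO alone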
* hit, by the source's call; i = inactive; · = no result given.

SMILES	MC4R barr agon	TMEM16A inh	m5-HT2A agonist	MIN6 prolif	ANO1 activ	MC4R antagonist	MC4R barr conf	MOR-DOR barr ag
Cc1ccc(NC(=O)Cn2cccc2)cc1Cl	-1	i	1	-1	i	5	·	·
Cc1cccc(NC(=O)c2sc3nc(-c4ccc(F)cc4)cn3c2C)n1	12*	i	-1	-6	i	14	7	5
Cc1cc(Cl)ccc1OC(C)C(=O)NCCc1ccc2c(c1)OCCO2 (centres undefined)	1	i	-5	0	i	14	·	·
FC(F)(F)c1cccnc1N1CCN(c2ncnc3nc[nH]c23)CC1	-1	i	8	7	i	2	·	·
CCC/C=C/c1ccc(CN2C(C)C(=O)N(Cc3cn(CCC4OCCO4)nn3)CCS2(=O)=O)cc1 (centres undefined)	1	·	0	·	·	6	·	·
Cc1ccc(C(C)C)c(OCc2nn(CC(=O)c3ccc(Cl)cc3)c3[n+]2CCCCC3)c1	40*	i	0	-6	i	14	19*	34*
COc1ccc(CN2CCn3ncc(C(=O)Nc4cc(C)cc(C)c4)c3C2=O)cc1	32*	i	2	0	i	5	0	10
Cc1cccc(-n2nnnc2SCC(=O)c2cc(C)n(Cc3ccco3)c2C)c1	27*	i	0	-1	i	6	16*	4
COc1cc(NC(=O)CCc2nnc3ccc(N4CCCC4)nn23)cc(OC)c1OC	0	i	0	1	i	-1	·	·
CC1(Oc2cnc(Cl)c3ccccc23)CCN(Cc2ccc(-c3ccccn3)cc2)C1 (centres undefined)	0	·	9	·	·	1	·	·
C=CCNC(=S)N/N=C/c1cn(-c2ccccc2)nc1-c1ccc(OC)cc1	15*	i	5	-3	i	2	5	4
COc1ccc(CNC(=O)COC(=O)c2c(NC(C)=O)sc(C)c2C)cc1OC	0	·	-1	·	·	3	·	·
COc1ccc(Cc2nnc(NC(=O)CSc3ccccc3)s2)cc1	14*	i	3	-1	i	-6	3	3
O=c1[nH]cc(S(=O)(=O)Nc2ccc3c(c2)OCO3)c(=O)[nH]1	-2	i	9	3	i	9	·	·
CCCNC(=O)NC(=O)CSc1nnc(-c2c[nH]c3ccccc23)o1	0	i	-1	-1	i	-1	·	·
Nc1ccc2nc(-c3cccnc3)[nH]c2c1	2	i	-1	-3	i	-1	·	·
CCOC(=O)c1ccc(NC(=O)CSc2nnc(COc3ccccc3)n2C)cc1	11*	i	-2	2	i	-3	0	7
Cc1ccc(NCCCn2cnc(C(=O)Nc3ccc(C)c(C)c3)n2)cc1C	8	·	3	·	·	11	·	·
N#Cc1ccc(C(=O)OCC(=O)Nc2cccnc2Cl)cc1	0	·	5	·	i	3	·	·
Cc1nnc(SCC(=O)Nc2ccccc2)c2ccccc12	-1	i	1	0	i	21	·	·
CCCc1ccc(C(=O)Cn2nc(C(=O)O)c3ccccc3c2=O)cc1	10*	i	-5	-1	i	6	4	5
CC(C)(C)c1ccccc1NC(=O)Nc1nc(C(N)Cc2ccc(F)cc2)cs1 (centres undefined)	11*	·	1	·	·	7	8	13
CC(=O)NC(c1ccc(F)c(F)c1)c1nc(-c2cnn(C)c2)cs1 (centres undefined)	1	·	-4	·	·	9	·	·
Cc1cccc(C)c1OCC(=O)OC/C(O)=C(\C#N)c1nc2ccccc2[nH]1	21*	i	1	2	i	3	5	8
O=C1N(CN2CCC3(CC2)OCCO3)c2ccccc2C12OCCCO2	1	i	4	3	i	-2	·	·
SMILES	MC4R barr agon	TMEM16A inh	m5-HT2A agonist	MIN6 prolif	ANO1 activ	MC4R antagonist	MC4R barr conf	MOR-DOR barr ag
CCc1cc(C(=O)Cc2cnn(-c3ccccc3)c2)c(O)cc1O	22*	i	2	-2	i	-7	8	5
COc1ccc(C(=O)n2cnc3ccccc32)cc1	1	i	-1	-1	i	10	·	·
C#CCOCCOCCOCCNc1nc(N2CCN(C(=O)CCCCCCCCCCNC(=O)[C@@H](CCSC)n3cc(CCO)nn3)CC2)nc(N2CCN(C(=O)CCCCCCCCCCNC(=O)[C@H](CO)n3cc(CCCCCN)nn3)CC2)n1	-2	i	4	-5	i	9	·	·
O=C(Cn1nc(C(=O)O)c2ccccc2c1=O)Nc1cc(Cl)cc(Cl)c1	12*	i	-3	-1	i	2	0	5
COC(=O)C[C@H]1CC[C@H](NC(=O)Nc2ccccc2F)[C@@H](CO)O1	·	·	-3	·	·	·	·	·
COC(=O)c1sccc1NC(=O)COc1ccc(F)cc1Cl	10*	i	0	-3	i	13	2	3
COc1ccc2nc(SCC(=O)NCc3ccccc3)[nH]c2c1	0	i	0	2	i	-6	·	·
O=C(COc1ccccc1)Nc1ccc(Cl)cc1Cl	·	i	·	0	·	·	·	·
Cc1cc2occ(CC(=O)N(CC(C)C)c3c(N)n(Cc4ccccc4)c(=O)[nH]c3=O)c2cc1C	-2	i	0	-1	i	6	·	·
Cc1cc(NC(=O)CSc2nc(-c3cccs3)cc(C(F)(F)F)n2)no1	2	i	-5	-4	i	-25	·	·
Cc1cc(OC(C)C(=O)NCc2ccccn2)c2c(C)cc(=O)oc2c1 (centres undefined)	1	i	2	5	i	13	·	·
CC1(C(=O)NS(=O)(=O)c2ccc(Br)cc2)CCN1C(=O)CCc1cccs1 (centres undefined)	-1	·	6	·	·	3	·	·
COc1cccc(Nc2nnc(SCN3C(=O)c4ccccc4C3=O)s2)c1	14*	i	-2	2	i	11	-1	3
COc1ccc(OC)c(NC(=S)N(CCc2c(C)[nH]c3ccccc23)Cc2cccs2)c1	1	i	13	-4	i	8	·	·
O=C(NC(=S)Nc1ccccc1O)c1ccc(-c2ccc(Cl)cc2)o1	30*	i	-3	-4	i	2	2	10
O=C1CC(N2CCN(S(=O)(=O)c3ccccc3F)CC2)C(=O)N1c1ccccc1F (centres undefined)	0	·	-3	·	i	10	·	·

Screens: PubChem, several laboratories
